First the molecules themselves.
B1: tRNA (parent)
chain: GUUCCGUUGGCGUAAUGGUAACGCGUCUCCCUCCUAAGGAGAAGACUGCGGGUUCGAGUCCCGUACGGAACG

This sample holds only a part of the variants without activity. Some results are limits rather than exact numbers.

In this data set the parent is B1. In words: yeast fitness relative to wild type (ratio to wild type); higher = fitter; tRNA-Arg(CCU), competitive growth, 37 C, YPD. Summed up:
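Variants of the tRNA-Arg(CCU) gene were chemically synthesised with a 3% per-site mutation rate across 69 sites and placed at the native genomic locus in Saccharomyces cerevisiae. Six parallel replicates of the pooled strains were competed in YPD at 37°C for 24 hours, and gene amplicons from the start and end populations were read by 100-nucleotide paired-end sequencing. Darwinian fitness relative to wild type was derived from changes in genotype frequencies. Genotypes required ≥ 100 starting reads, and estimates < 0.5 were set to 0.5.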
Consider GUUCCGUUGGCGUAAUGGUAACGCGUCUCCCUCCUAAGGAGGAGACUGUGGGUUCGAGUCCCGUUCGGAACG [A42G C49U A65U], for which the yeast fitness is ≤ 0.5.
For GUUCCGUUGGCGUAAUGGUAACGCGUCUCCCUCCUAAGGAGGAGACUGGGGGUCCGAGUCCCCUACGGAUCG [A42G C49G U54C G63C A70U], the yeast fitness is 0.547.
Turning to GUUCCGUUGGCGUAAUGGUAACGCGUCUCCCUCCUAAGGAGGACACUGUGGGUUCGCGUCCCGUACGGAACG [A42G G44C C49U A57C], the yeast fitness was ≤ 0.5.
As to GUUCCGUUGGCGUAAUGGUAACGCGUCUCCCUCCUAAGGAGGAGACUGCGGGUUCAAGUCCCGUACGGAACG [A42G G56A], the yeast fitness turned out to be 0.87.
GUUCCGUUGGCGUAAUGGUAACGCGUCUCCCUCCUAAGGAGCAGACCGCGGGUACGAGUCCCGUACCGUACG [A42C U47C U54A G67C A69U]: the yeast fitness was ≤ 0.5.
Consider GUUCCGUUGGCGUAAUGGUAACGCGUCUCCCUCCUAAGGAGGAGACUGCGGGUUCGAGUCUCGUACGGAACG [A42G C61U], for which the yeast fitness was found to be 0.853.
Consider GUUCCGUUGGCGUAAUGGUAACGCGUCUCCCUCCUAAGGAGGAGACUGCGGGUUCGAGUCACGUACGGAACG [A42G C61A], for which the yeast fitness turned out to be 0.553.
Turning to GUUCCGUUGGCGUAAUGGUAACGCGUCUCCCUCCUAAGGAGCAGACUGCGGGUUCGAGUCCCCUACGGCACG [A42C G63C A69C], the yeast fitness was ≤ 0.5.
The same measure for GUUCCGUUGGCGUAAUGGUAACGCGUCUCCCUCCUAAGGAGGAGACUGCGUGUUCGAGUCCCGUACGGACCG [A42G G51U A70C]: ≤ 0.5; for GUUCCGUUGGCGUAAUGGUAACGCGUCUCCCUCCUAAGGAGGAGACUGCGGGUUCGAGUCCCGUACGGCACG [A42G A69C]: 0.95.
For the variant GUUCCGUUGGCGUAAUGGUAACGCGUCUCCCUCCUAAGGAGGACACUGCGGGUUCGAGACCCGUACGGAACG [A42G G44C U59A], the yeast fitness was found to be 0.537.
As for GUUCCGUUGGCGUAAUGGUAACGCGUCUCCCUCCUAAGGAGCAGACUGCGGGUUCGAGUCCCGUACAGAACG [A42C G67A], the yeast fitness is 0.833.
As to GUUCCGUUGGCGUAAUGGUAACGCGUCUCCCUCCUAAGGAGGGGAGUGCGGGUUCCAGUCCCGUACGGAACG [A42G A43G C46G G56C], the yeast fitness turned out to be 0.57.
Take GUUCCGUUGGCGUAAUGGUAACGCGUCUCCCUCCUAAGGAGGACACUGCGGGUUCGAGUCCCGUACGGAACG [A42G G44C]: the yeast fitness was 0.906.
With GUUCCGUUGGCGUAAUGGUAACGCGUCUCCCUCCUAAGGAGGAGACUGCGGGUUCGAGUCUCCUACGGAACG [A42G C61U G63C], the yeast fitness is ≤ 0.5.
For GUUCCGUUGGCGUAAUGGUAACGCGUCUCCCUCCUAAGGAGGAGACUACGCGUUCGAGUCCCGUACGGAACG [A42G G48A G51C] the value was ≤ 0.5; for GUUCCGUUGGCGUAAUGGUAACGCGUCUCCCUCCUAAGGAGCAGACUGCGGGUUCGAGUCUGGUACGGAACG [A42C C61U C62G], ≤ 0.5.
For the variant GUUCCGUUGGCGUAAUGGUAACGCGUCUCCCUCCUAAGGAGGUGACUGCGGGUUCGAGUCCCGUACGGAACG [A42G A43U], the yeast fitness was 1.03.
The same measure for GUUCCGUUGGCGUAAUGGUAACGCGUCUCCCUCCUAAGGAGGCGACUGCGGGUUCGAGUCCCGUACGGAACG [A42G A43C]: 1.17.
As to GUUCCGUUGGCGUAAUGGUAACGCGUCUCCCUCCUAAGGAGCAGACUCCGGGUUUGAGUCCCGUACGGAACG [A42C G48C C55U], the yeast fitness came out at 0.557.
For GUUCCGUUGGCGUAAUGGUAACGCGUCUCCCUCCUAAGGAGGAGAUUGCGGGUUCGAGUCCCGUACGGAACG [A42G C46U] the value was 0.974; for GUUCCGUUGGCGUAAUGGUAACGCGUCUCCCUCCUAAGGAGGAGACUGCGGGUUCGAGUCCCGUACGGAACG [A42G], 0.934; for GUUCCGUUGGCGUAAUGGUAACGCGUCUCCCUCCUAAGGAGGAGACAGCGGGUUCGAGUCCCGUACGGAACG [A42G U47A], 0.785.
For GUUCCGUUGGCGUAAUGGUAACGCGUCUCCCUCCUAAGGAGGAGACUGUGGGUUCGAGCCUCGUACGGAACG [A42G C49U U59C C61U] the value was ≤ 0.5.
Turning to GUUCCGUUGGCGUAAUGGUAACGCGUCUCCCUCCUAAGGAGGAGACUGCGGGUUGGAGUCCCGUACGGAACG [A42G C55G], the yeast fitness was determined as 0.669.
As to GUUCCGUUGGCGUAAUGGUAACGCGUCUCCCUCCUAAGGAGCAGACUGCAGGUUCGAGUCCCGAACGGAACG [A42C G50A U64A], the yeast fitness was ≤ 0.5.
With GUUCCGUUGGCGUAAUGGUAACGCGUCUCCCUCCUAAGGAGCAGACUGCGGGUUCGAGUCUCGUACGGAACG [A42C C61U], the yeast fitness came to 0.668.
For GUUCCGUUGGCGUAAUGGUAACGCGUCUCCCUCCUAAGGAGGAGACUGCGGGUUCGACUCCCGUACGGAUCG [A42G G58C A70U], the yeast fitness was 0.748.
Turning to GUUCCGUUGGCGUAAUGGUAACGCGUCUCCCUCCUAAGGAGCAGACUGCGGGUUCGAGUCCUGUAUGGAACG [A42C C62U C66U], the yeast fitness was determined as 0.507.
As for GUUCCGUUGGCGUAAUGGUAACGCGUCUCCCUCCUAAGGAGGAGACUGAGGGUUCGAGUCCCGUACGGAACG [A42G C49A], the yeast fitness is 0.782.
Turning to GUUCCGUUGGCGUAAUGGUAACGCGUCUCCCUCCUAAGGAGGAGACUGGGGGUUCGAGUCCCGUACGGAACG [A42G C49G], the yeast fitness is 0.767.
In the case of GUUCCGUUGGCGUAAUGGUAACGCGUCUCCCUCCUAAGGAGGAGGCCGCGCGUUCGAGUCCCGUACGGAACG [A42G A45G U47C G51C], the yeast fitness was ≤ 0.5.
Turning to GUUCCGUUGGCGUAAUGGUAACGCGUCUCCCUCCUAAGGAGGAGACUGCGGGUUUGAGUCCCGUCCGGAACG [A42G C55U A65C], the yeast fitness worked out at 0.535.
For GUUCCGUUGGCGUAAUGGUAACGCGUCUCCCUCCUAAGGAGGAGACUGCGGGUUCGAGUCCCGUACUGAACG [A42G G67U], the yeast fitness worked out at 0.633.
Regarding GUUCCGUUGGCGUAAUGGUAACGCGUCUCCCUCCUAAGGAGCAGACUGCGGGUUCGAGGCCCGUACGGAACG [A42C U59G], the yeast fitness is 0.752.
Consider GUUCCGUUGGCGUAAUGGUAACGCGUCUCCCUCCUAAGGAGCAGACUGCGGGUUCGAGACCCGUACGGAACG [A42C U59A], for which the yeast fitness stood at 0.764.
For GUUCCGUUGGCGUAAUGGUAACGCGUCUCCCUCCUAAGGAGCAGACUGCGGGUUCGAAUCCAGUACGGAACG [A42C G58A C62A] the value was ≤ 0.5; for GUUCCGUUGGCGUAAUGGUAACGCGUCUCCCUCCUAAGGAGCAGACUGCGAGUUCGAGUCCCGUACGGAACG [A42C G51A], 0.849.

Values taken from the RNAGym collection of RNA variant scans (doi:10.1126/science.aae0568).
